Data reported in ChEMBL document CHEMBL1154040, “Synthesis and evaluation of novel F-18 labeled fluoroarylvaline derivatives: potential PET imaging agents for tumor detection” (Bioorg Med Chem Lett, 2009).

Legend:
Spleen [1] = assay: Biodistribution in S180 tumor-bearing KM mouse spleen assessed per gram of tissue at 240 to 370 kBq, iv after 120 mins; format: ADME, organism-based; conditions: in vivo, 2 h
Spleen [2] = assay: Biodistribution in S180 tumor-bearing KM mouse spleen assessed per gram of tissue at 240 to 370 kBq, iv after 30 mins; format: ADME, organism-based; conditions: in vivo, 0.5 h
Muscle tissue = assay: Biodistribution in S180 tumor-bearing KM mouse muscle assessed per gram of tissue at 240 to 370 kBq, iv after 30 mins; format: ADME, organism-based; conditions: in vivo, 0.5 h
Femur [3] = assay: Biodistribution in S180 tumor-bearing KM mouse femur assessed per gram of tissue at 240 to 370 kBq, iv after 120 mins; format: ADME, organism-based; conditions: in vivo, 2 h
Summary of the method: (§1)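 Female KM mice (20 ± 2 g) were used 14–18 days after inoculation of 5 × 10^6 S 180 tumor cells. The ¹⁸F tracer in saline was injected into the tail vein of awake mice. Mice were killed at 5, 15, 30, 60 or 120 min, and the femur was removed, weighed and gamma-counted. Results are background-corrected %ID/g, mean ± SD, n = 4.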

Femur [4] = assay: Biodistribution in S180 tumor-bearing KM mouse femur assessed per gram of tissue at 240 to 370 kBq, iv after 60 mins; format: ADME, organism-based; conditions: in vivo, 1 h; summary of the method: as §1
Femur [5] = assay: Biodistribution in S180 tumor-bearing KM mouse femur assessed per gram of tissue at 240 to 370 kBq, iv after 30 mins; format: ADME, organism-based; conditions: in vivo, 0.5 h; summary of the method: as §1
Femur [6] = assay: Biodistribution in S180 tumor-bearing KM mouse femur assessed per gram of tissue at 240 to 370 kBq, iv after 15 mins; format: ADME, organism-based; conditions: in vivo, 0.25 h; summary of the method: as §1
Femur [7] = assay: Biodistribution in S180 tumor-bearing KM mouse femur assessed per gram of tissue at 240 to 370 kBq, iv after 5 mins; format: ADME, organism-based; conditions: in vivo; summary of the method: as §1
Kidney = assay: Biodistribution in S180 tumor-bearing KM mouse kidney assessed per gram of tissue at 240 to 370 kBq, iv after 5 mins; format: ADME, organism-based; conditions: in vivo
Lung [8] = assay: Biodistribution in S180 tumor-bearing KM mouse lung assessed per gram of tissue at 240 to 370 kBq, iv after 60 mins; format: ADME, organism-based; conditions: in vivo, 1 h
Lung [9] = assay: Biodistribution in S180 tumor-bearing KM mouse lung assessed per gram of tissue at 240 to 370 kBq, iv after 30 mins; format: ADME, organism-based; conditions: in vivo, 0.5 h
Lung [10] = assay: Biodistribution in S180 tumor-bearing KM mouse lung assessed per gram of tissue at 240 to 370 kBq, iv after 5 mins; format: ADME, organism-based; conditions: in vivo
Liver = assay: Biodistribution in S180 tumor-bearing KM mouse liver assessed per gram of tissue at 240 to 370 kBq, iv after 60 mins; format: ADME, organism-based; conditions: in vivo, 1 h
Heart = assay: Biodistribution in S180 tumor-bearing KM mouse heart assessed per gram of tissue weight at 240 to 370 kBq, iv after 15 mins; format: ADME, organism-based; conditions: in vivo, 0.25 h
Blood = assay: Stability in tumor bearing KM mouse blood after 30 mins at 4 MBq, iv; format: ADME, tissue-based; conditions: 0.5 h
Summary of the method: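 Blood from tumor-bearing mice was collected after tracer injection and centrifuged at once for 5 min at 13,200 rpm. Supernatants from both centrifugation steps were combined, loaded onto a C18 Sep-Pak cartridge, washed with 2 ml water, then eluted.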

[11] = Biodistribution in S180 tumor present in KM mouse assessed per gram of tissue at 240 to 370 kBq, iv after 15 mins; format: ADME, organism-based, Neoplasm; conditions: in vivo, 0.25 h
[12] = Biodistribution in S180 tumor present in KM mouse assessed per gram of tissue at 240 to 370 kBq, iv after 60 mins; format: ADME, organism-based, Neoplasm; conditions: in vivo, 1 h
[13] = Ratio of drug level in S180 tumor to blood in KM mouse at 240 to 370 kBq, iv after 5mins; format: ADME, organism-based; conditions: tumour
[14] = Ratio of drug level in S180 tumor to blood in KM mouse at 240 to 370 kBq, iv after 30mins; format: ADME, organism-based; conditions: tumour, 0.5 h
[15] = Ratio of drug level in S180 tumor to blood in KM mouse at 240 to 370 kBq, iv after 120 mins; format: ADME, organism-based; conditions: tumour, 2 h
[16] = Ratio of drug level in S180 tumor to muscleKM mouse at 240 to 370 kBq, iv after 15 mins; format: ADME, organism-based, KM; conditions: in vivo, 0.25 h
[17] = Ratio of drug level in S180 tumor to muscleKM mouse at 240 to 370 kBq, iv after 60 mins; format: ADME, organism-based, KM; conditions: in vivo, 1 h
[18] = Ratio of drug level in S180 tumor to muscleKM mouse at 240 to 370 kBq, iv after 120 mins; format: ADME, organism-based, KM; conditions: in vivo, 2 h

Structure (SMILES) | Drug uptake (Spleen [1]) | Drug uptake (Spleen [2]) | Drug uptake (Muscle tissue) | Drug uptake (Femur [3]) | Drug uptake (Femur [4]) | Drug uptake (Femur [5]) | Drug uptake (Femur [6]) | Drug uptake (Kidney) | Drug uptake (Lung [8]) | Drug uptake (Lung [9]) | Drug uptake (Lung [10]) | Drug uptake (Liver) | Drug uptake (Heart) | Drug uptake [11] | Drug uptake [12] | tumor/blood ratio [13] | tumor/blood ratio [15] | tumor/muscle ratio [16] | tumor/muscle ratio [17] | tumor/muscle ratio [18] | also measured
CC(C)[C@H](NC(=O)c1ccc([N+](=O)[O-])cc1[18F])C(=O)O | 0.16 %ID | 0.31 %ID | 0.21 %ID | 2.15 %ID | 2.47 %ID | 3.38 %ID | 4.02 %ID | 11.9 %ID | 1.14 %ID | 1.38 %ID | 5.04 %ID | 0.77 %ID | 0.72 %ID | 0.91 %ID | 0.27 %ID | 0.56 | 1.3 | 1.95 | 1.74 | 0.66 | Drug uptake (Femur [7]): 3.61 %ID; Stability (Blood): Stable; tumor/blood ratio [14]: 2.32
COC(=O)[C@@H](NC(=O)c1ccc([N+](=O)[O-])cc1[18F])C(C)C | 0.05 %ID | 0.51 %ID | 0.82 %ID | 2.01 %ID | 2.09 %ID | 2.11 %ID | 2.23 %ID | 17.9 %ID | 0.31 %ID | 1.31 %ID | 5.49 %ID | 0.27 %ID | 0.6 %ID | 2.06 %ID | 0.95 %ID | 0.9 | 1.67 | 1.48 | 1.39 | 0.54 | Drug uptake (Femur [7]): 1.6 %ID; Stability (Blood): Stable; tumor/blood ratio [14]: 2.91
OC[C@H]1O[C@@H](O)[C@H]([18F])[C@@H](O)[C@@H]1O [FLUDEOXYGLUCOSE-F18] | 0.78 %ID | 0.9 %ID | 1.07 %ID |  |  |  |  | 2.16 %ID | 0.57 %ID | 0.64 %ID | 1.52 %ID | 0.22 %ID | 2.5 %ID | 1.56 %ID | 2.16 %ID | 1.17 | 15.8 | 1.37 | 2.23 | 2.2 | 
